Assay results reported in ChEMBL document CHEMBL1131003, “Nonsymmetric P2/P2' cyclic urea HIV protease inhibitors. Structure-activity relationship, bioavailability, and resistance profile of monoindazole-substituted P2 analogues” (J Med Chem, 1998).

Key:
[1] = target: Human immunodeficiency virus type 1 protease (Human immunodeficiency virus 1, UniProt Q72874); experiment: Inhibitory activity against HIV protease
How it was run: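 Ki for HIV protease, measured by cleavage of a fluorescent substrate with HPLC analysis, following the earlier method.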

[2] = Peak plasma concentration was measured in dogs; format: ADME, organism-based, Canis lupus familiaris; details: dog
MT2 = experiment: Antiviral potency evaluated by measuring accumulation of viral RNA transcripts 3 days after infection of MT-2 cells with HIV-1 RF; format: functional; details: Homo sapiens, MT2, 72 h
[3] = Oral bioavailability in dog (dose 10 mg/kg); format: ADME, organism-based, Canis lupus familiaris; details: in vivo
How it was run: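 Dogs, n = 3 per group, given 10 mg/kg in a propylene glycol/polyethylene glycol 400/water formulation, dosed orally and intravenously. F% = AUC po/AUC iv, with AUC from time zero to infinity of the plasma concentration-time curve, normalized for dose.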

[4] = target: Human immunodeficiency virus type 1 protease (Human immunodeficiency virus 1) (UniProt Q72874); experiment: Antiviral activity against mutant virus HIV-1 mutant (84V) strain; format: functional
How it was run: (§1)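 I84V single and I84V/V82F double mutant HIV-1, both from in vitro selection under a cyclic urea inhibitor. IC90 measured by yield reduction assay.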

[5] = target: Human immunodeficiency virus type 1 protease (Human immunodeficiency virus 1) (UniProt Q72874); experiment: Antiviral activity against mutant virus HIV-1 mutant (84V/82F) strain; format: functional; how it was run: as §1
[6] = target: Human immunodeficiency virus type 1 protease (Human immunodeficiency virus 1) (UniProt Q72874); experiment: Antiviral activity against ritonavir virus (HIV-1 mutated at 46I/63P/71V/82F/84V and resistant to ritonavir); format: functional
How it was run: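 Mutant HIV-1 viruses carrying protease substitutions seen in ritonavir- or indinavir-treated patient isolates; the ritonavir virus carries 46I/63P/71V/82F/84V. IC90 read from a viral p24 readout, following the earlier method.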

[7] = target: Human immunodeficiency virus type 1 protease (Human immunodeficiency virus 1) (UniProt Q72874); experiment: Antiviral activity against indinavir virus (HIV-1 mutated at 10R/63P/71V/82T/84V and resistant to indinavir)

SMILES	Ki [1] [nM]	Cmax [2] [nM]	IC90 (MT2) [nM]	bioavailability [3] [%]	IC90 mutant/IC90 WT [4]	IC90 mutant/IC90 WT [5]	IC90 mutant/IC90 WT [6]	IC90 mutant/IC90 WT [7]
CNc1cccc(CN2C(=O)N(Cc3ccc4[nH]ncc4c3)[C@H](Cc3ccccc3)[C@H](O)[C@@H](O)[C@H]2Cc2ccccc2)c1	0.039	8000	8	92	–	–	–	–
O=C1N(Cc2cccc(NCc3nc4ccccc4s3)c2)[C@H](Cc2ccccc2)[C@H](O)[C@@H](O)[C@@H](Cc2ccccc2)N1Cc1ccc2[nH]ncc2c1	0.059	–	5	–	3.3	20	25	–
Nc1ccc(CN2C(=O)N(Cc3ccc4[nH]ncc4c3)[C@H](Cc3ccccc3)[C@H](O)[C@@H](O)[C@H]2Cc2ccccc2)cc1	0.03	10600	11	100	31	240	170	–
Nc1cccc(CN2C(=O)N(Cc3ccc4[nH]ncc4c3)[C@H](Cc3ccccc3)[C@H](O)[C@@H](O)[C@H]2Cc2ccccc2)c1	0.03	7200	11	93	6.8	200	75	20
CC(=O)c1cccc(CN2C(=O)N(Cc3ccc4[nH]ncc4c3)[C@H](Cc3ccccc3)[C@H](O)[C@@H](O)[C@H]2Cc2ccccc2)c1	0.036	1300	15	25	–	–	–	–
N=C(NO)c1cccc(CN2C(=O)N(Cc3cccc(/C(N)=N/O)c3)[C@H](Cc3ccccc3)[C@H](O)[C@@H](O)[C@H]2Cc2ccccc2)c1	< 0.01	–	300	–	1	0.7	–	–
O=C1N(Cc2cccc(NCc3nc4ccccc4[nH]3)c2)[C@H](Cc2ccccc2)[C@H](O)[C@@H](O)[C@@H](Cc2ccccc2)N1Cc1ccc2[nH]ncc2c1	0.016	–	63	–	1	3	–	–
O=C(Nc1ncc[nH]1)c1cccc(CN2C(=O)N(Cc3cccc(C(=O)Nc4ncc[nH]4)c3)[C@H](Cc3ccccc3)[C@H](O)[C@@H](O)[C@H]2Cc2ccccc2)c1	–	–	60	–	0.7	0.7	0.2	0.4
Nc1ccc(CN2C(=O)N(Cc3ccc4[nH]ncc4c3)[C@H](Cc3ccccc3)[C@H](O)[C@@H](O)[C@H]2Cc2ccccc2)cc1-n1cccn1	0.045	–	6	–	3.3	50	70	–
Nc1cccc(CN2C(=O)N(Cc3cccc(N)c3)[C@H](Cc3ccccc3)[C@H](O)[C@@H](O)[C@H]2Cc2ccccc2)c1 [MOZENAVIR]	–	–	130	–	10	100	49	27
O=C(Cn1cncn1)c1cccc(CN2C(=O)N(Cc3ccc4[nH]ncc4c3)[C@H](Cc3ccccc3)[C@H](O)[C@@H](O)[C@H]2Cc2ccccc2)c1	0.022	150	51	–	–	–	–	–
Nc1ccc(CN2C(=O)N(Cc3ccc4[nH]ncc4c3)[C@H](Cc3ccccc3)[C@H](O)[C@@H](O)[C@H]2Cc2ccccc2)cc1-n1ccnn1	0.034	–	38	–	–	–	–	–
NC(=O)c1cc(CN2C(=O)N(Cc3ccc4[nH]ncc4c3)[C@H](Cc3ccccc3)[C@H](O)[C@@H](O)[C@H]2Cc2ccccc2)ccc1F	0.018	–	14	–	–	–	–	–
O=C(Cn1nccn1)c1cccc(CN2C(=O)N(Cc3ccc4[nH]ncc4c3)[C@H](Cc3ccccc3)[C@H](O)[C@@H](O)[C@H]2Cc2ccccc2)c1	0.046	–	15	–	–	–	–	–
Nc1ccc(CN2C(=O)N(Cc3ccc4[nH]ncc4c3)[C@H](Cc3ccccc3)[C@H](O)[C@@H](O)[C@H]2Cc2ccccc2)cc1-n1cncn1	0.029	500	35	–	1	20	9	–
O=C(Cn1ccnn1)c1cccc(CN2C(=O)N(Cc3ccc4[nH]ncc4c3)[C@H](Cc3ccccc3)[C@H](O)[C@@H](O)[C@H]2Cc2ccccc2)c1	0.021	–	30	–	–	–	–	–
O=C(O)c1cccc(CN2C(=O)N(Cc3ccc4[nH]ncc4c3)[C@H](Cc3ccccc3)[C@H](O)[C@@H](O)[C@H]2Cc2ccccc2)c1	0.049	–	750	–	–	–	–	–
CNc1cc(CN2C(=O)N(Cc3ccc4[nH]ncc4c3)[C@H](Cc3ccccc3)[C@H](O)[C@@H](O)[C@H]2Cc2ccccc2)ccc1F	0.027	670	7	14	–	–	–	–
O=C1N(Cc2cccc(Cn3nccn3)c2)[C@H](Cc2ccccc2)[C@H](O)[C@@H](O)[C@@H](Cc2ccccc2)N1Cc1ccc2[nH]ncc2c1	0.081	–	32	–	–	–	–	–
O=C(Nc1nccs1)c1cccc(CN2C(=O)N(Cc3ccc4[nH]ncc4c3)[C@H](Cc3ccccc3)[C@H](O)[C@@H](O)[C@H]2Cc2ccccc2)c1	0.016	–	8	–	2	22	9	7.3
O=C(Nc1ccccn1)c1cccc(CN2C(=O)N(Cc3ccc4[nH]ncc4c3)[C@H](Cc3ccccc3)[C@H](O)[C@@H](O)[C@H]2Cc2ccccc2)c1	0.051	–	5	–	–	–	–	–
O=C1N(Cc2cccc(O)c2)[C@H](Cc2ccccc2)[C@H](O)[C@@H](O)[C@@H](Cc2ccccc2)N1Cc1ccc2[nH]ncc2c1	0.045	–	36	–	–	–	–	–
O=C1N(Cc2ccc(CO)cc2)[C@H](Cc2ccccc2)[C@H](O)[C@@H](O)[C@@H](Cc2ccccc2)N1Cc1ccc(CO)cc1 [DMP-323]	–	–	57	–	28	97	93	18
O=C1N(Cc2cccc(-c3nc[nH]n3)c2)[C@H](Cc2ccccc2)[C@H](O)[C@@H](O)[C@@H](Cc2ccccc2)N1Cc1ccc2[nH]ncc2c1	0.041	–	24	–	3.3	18	3.8	–
Cc1cccc(NC(=O)c2cccc(CN3C(=O)N(Cc4ccc5[nH]ncc5c4)[C@H](Cc4ccccc4)[C@H](O)[C@@H](O)[C@H]3Cc3ccccc3)c2)n1	0.04	–	3	–	–	–	–	–
O=C(Cc1cccs1)c1cccc(CN2C(=O)N(Cc3ccc4[nH]ncc4c3)[C@H](Cc3ccccc3)[C@H](O)[C@@H](O)[C@H]2Cc2ccccc2)c1	0.23	–	18	–	–	–	–	–
Nc1ccc(CN2C(=O)N(Cc3ccc4[nH]ncc4c3)[C@H](Cc3ccccc3)[C@H](O)[C@@H](O)[C@H]2Cc2ccccc2)cc1F	0.036	–	7	–	–	–	–	–
O=C(Cc1ccccn1)c1cccc(CN2C(=O)N(Cc3ccc4[nH]ncc4c3)[C@H](Cc3ccccc3)[C@H](O)[C@@H](O)[C@H]2Cc2ccccc2)c1	0.073	700	15	–	1	5	10	–
Cc1ccc(NC(=O)c2cccc(CN3C(=O)N(Cc4ccc5[nH]ncc5c4)[C@H](Cc4ccccc4)[C@H](O)[C@@H](O)[C@H]3Cc3ccccc3)c2)nc1	0.048	< 50	4	–	–	–	–	–
Nc1ccc(CN2C(=O)N(Cc3ccc4[nH]ncc4c3)[C@H](Cc3ccccc3)[C@H](O)[C@@H](O)[C@H]2Cc2ccccc2)cc1-c1cc[nH]n1	0.025	–	22	–	2.2	20	2.1	–
